Bioassay records deposited in PubChem by several laboratories.
sdo1 growth = sdo1-depleted yeast growth rescue; actives 0.21% (n = 140,000); S. cerevisiae sdo1-depleted JHY4D growth rescue, OD600 30 h; active compounds read high; pdr5 snq2 efflux-pump mutant strain; z-score at 10 µM; AID 817;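 active = z-score above 3 at both the 24 hr and the 30 hr optical density reads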;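 note: z-score against mean and SD of all compound wells on the same plate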
Yeast life ext = yeast lifespan extension; AID 775; S. cerevisiae growth with nicotinamide, OD615; deaD strain in restrictive glucose medium; inhibition of the nicotinamide effect, % at 10 µM; actives 0.68% (n = 130,000);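 active = inhibition above a set limit, placed 3 SD over the median of all compounds, cut at about 26% in these data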;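 note: 0% = nicotinamide-treated wells and 100% = cells grown without nicotinamide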
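assay system = DeaD-strain S. cerevisiae | buffer or medium = restrictive glucose medium | reagent = 1.5 mM nicotinamide | compound = 10 µM single point, 0.25% DMSO | incubation = 48 h compound exposure at 30 °C, humidified | signal = OD615 measurement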
RAM network inh = yeast RAM network inhibition | AID 868 | actives 1.8% (n = 190,000) | S. cerevisiae dse1pr::URA3 reporter, 5-FOA growth OD615, 2 d; analog-sensitive cbk1-as2 kinase mutant strain | inhibition, % at 50 µM;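 active = inhibition above a set limit, 3 SD over mean compound inhibition, cut at about 8.4% in these data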;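 note: 0% = DMSO-only wells with no growth and 100% = 10 µM 1-NA-PP1 full growth; inhibition rescues growth on 5-FOA so higher OD means more RAM inhibition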
BB579 growth dn = yeast BB579 growth reduction in restrictive medium; S. cerevisiae BB579 growth, OD615, 48 h; inhibition, % at 10 µM; actives 0.51% (n = 140,000); AID 804;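 active = inhibition above a set limit, 3 SD over the mean compound inhibition, cut at about 44% in these data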
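controls = amphotericin B 10 µg/mL, positive | assay system = DeaD yeast strain BB579 | schedule = 48 h compound exposure at 30 °C after 4 h preincubation | detection = OD615 turbidity measurement | medium = restrictive CSMM-D medium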
The depositor's hits bear a star; / = no result shown. Rows were chosen to be rich in hits. Some 2.7% of all compounds tested hit in one or more screens of this group.

SMILES	sdo1 growth	Yeast life ext	RAM network inh	BB579 growth dn
COc1ccccc1OCC(=O)Nc1ccc(S(=O)(=O)N2CCCCCC2)cc1	-0.82	-7	8	-54
O=C1CNC(=O)/C1=C/c1ccccc1	0.8	29*	-1	-52
COc1ccc2nc(C)cc(SCC(=O)N3CCCCC3)c2c1	/	/	-1	/
Cc1cc(C)nc(Sc2ncnc3c2oc2ccccc23)n1	0.1	-7	2	11
CCOC(=O)CC1ON(C)C(=O)N1c1ccc(Cl)cc1Cl (stereo not drawn)	0.21	4	3	-9
O=C(O)C(Cc1ccccc1)N1C(=O)c2ccccc2C1=O (stereo not drawn)	0.54	-6	1	6
COc1cc(/C=N/NC(=O)c2ccncc2)ccc1OC(=O)c1ccccc1Cl	/	/	1	/
O=C(/C=C/NNC(=O)c1ccccc1)c1ccc(Br)cc1	0.28	24	0	-27
COc1ccc(OCc2nn3c(Cn4cnc5ccccc54)nnc3s2)cc1	-0.48	0	0	-42
CCC1CCCCN1CCCNC(=O)C1CCC(=O)N1Cc1ccc(C)cc1 (stereo not drawn)	-0.49	-29	1	-26
COc1cc2c(=O)n(-c3ccc(C)cc3)c(=O)n(CC(=O)c3ccc4c(c3)OCO4)c2cc1OC	-2.6	-1	9.1*	-53
O=C(N/N=C1\CC2CC=CC12)c1ccc(COc2ccccc2)cc1 (stereo not drawn)	-0.55	-4	0	54*
C/C(=N\NC(=O)c1cccnc1)c1cc(C)oc1C	1.9	6	1	3
Cc1ccccc1-n1nnnc1Sc1nnnn1-c1ccccc1	-1.9	39*	0	-6
O=C(COC(=O)C1(c2ccc(Cl)cc2)CCCC1)Nc1ncc(C(F)(F)F)cc1Cl	-0.38	3	8.9*	-54
COc1cc(NC(=O)CSCC(=O)Nc2cccc(C(F)(F)F)c2)c(Cl)cc1Cl	-2.3	-35	4	-2
Cc1cc(N=Cc2c(O)ccc3ccccc23)no1	2.4	43*	0	-13
CCc1cc2c(=O)[nH]c(-c3ccccn3)nc2s1	-1.3	-6	-1	78*
Cc1cc(C)c(N2CCN(S(=O)(=O)N3CCCCCC3)CC2)c(C)c1	-0.79	-6	11*	-68
Clc1ccc(COn2c(-c3ccccc3)nc3ccccc32)cc1	-1.9	-21	-2	-24
Cc1ccc(SCc2ccc(C(=O)Nc3ccccc3C(=O)NC(C)C)cc2)cc1	-0.66	5	9.1*	-39
CCCCCC/C(C)=C1/SC(=S)NC1=O	-1.9	-13	2	95*
CCc1nnc(NS(=O)(=O)c2ccc(N/C=C/C(=O)c3ccc(OC)cc3)cc2)s1	/	/	4	/
CCN(C(C)=O)c1nc(CCl)cs1	/	/	2	/
CN(C)S(=O)(=O)c1cccc(NC(=O)COC(=O)c2cn(-c3ccccc3)nc2-c2ccccc2)c1	-0.87	4	9.1*	-20
SMILES	sdo1 growth	Yeast life ext	RAM network inh	BB579 growth dn
CC1(C)CC(CCNS(=O)(=O)c2ccccc2)(c2ccccc2)CCO1 (stereo not drawn)	-1.2	4	0	-28
O=c1oc2ccccc2cc1-c1csc(NN=C2CCCCC2)n1	-1.2	-11	0	-83
COc1ccc2[nH]c(=O)c(C(c3nnnn3CC3CCCO3)N3CCCCC3)cc2c1 (stereo not drawn)	/	/	1	/
Cc1cccc(-n2c(C)cc(/C=C3\C(=N)N4N=C(CC(C)C)SC4=NC3=O)c2C)c1	0.22	4	8	-35
O=C(Nc1ccccc1)c1ccc(-c2ccccc2Cl)o1	-0.62	-2	7	-42
COC(=O)Cc1cc(=O)n(-c2nc3ccccc3[nH]2)[nH]1	0.66	-6	2	72*
COc1ccc(-c2noc(CCC(=O)Nc3cccc(C)c3)n2)cc1	0.05	-3	0	-22
COc1cc(OC)cc(-c2nc3ccccc3c(=O)n2OC(=O)c2ccccc2C)c1	0.09	61*	5	-12
NC12CC3CC(C1)CC(O)(C3)C2	0.01	-9	2	-40
CCOc1ccc(C2=C(C=Nc3c(C)n(C)n(-c4ccccc4)c3=O)C(c3ccc(F)cc3)c3ccccc3O2)cc1 (stereo not drawn)	-0.02	-3	8.5*	-49
O=C(NCC(O)c1ccccc1)c1cccc(S(=O)(=O)N2CCOCC2)c1 (stereo not drawn)	0	-18	1	-34
COC(=O)C1=C(C)N(c2cccc(OC)c2)C(=O)/C1=C\c1ccco1	-0.26	20	9.0*	-36
COC(=O)c1ccccc1NC(=O)c1ccc(COc2ccccc2)o1	-1	-13	9.6*	-29
CCOC(=O)Cn1nnnc1CN(Cc1ccc(OC)cc1)Cc1cc2cc(C)ccc2[nH]c1=O	-0.15	-2	1	-6
COCCOC(=O)c1c(C)oc2ccc(OS(C)(=O)=O)cc12	/	/	2	/
CCOc1ccc2c(c1)C(C)=CC(C)(C)N2C(=O)Nc1ccccc1	0.11	4	4	-2
CCOC(=O)c1oc2ccccc2c1CSc1nnnn1-c1ccc(C)cc1	-0.51	4	10*	-24
CCOc1ccc(C(=O)Nc2ccc3c(c2)OCCO3)cc1OC	-0.46	-10	8.5*	-61
O/N=C/c1cc(Cl)ccc1OCc1cccc2ccccc12	-1.1	-9	3	76*
O=C(c1ccccc1)n1ccc(-c2cnc(-c3ccccc3)s2)n1	0.9	-1	7	-15
CCCCc1ccc(NC(=O)COc2ccc(C(=O)Nc3ccccc3OCC)cc2)cc1	-0.32	13	8.7*	-42
CCC12CN3CC(CC)(CN(C1)C3c1c(O)ccc3ccccc13)C2=O (stereo not drawn)	-0.54	26*	0	-38
Cc1nc(NC(=S)NC(=O)c2cncc(Br)c2)ccc1Br	/	/	1	/
COc1cc(/C=C(\C#N)c2ccccn2)ccc1OCc1ccccc1Cl	-0.86	-4	9.7*	-39
CCOC(=O)/C(=C\c1ccc(Cl)cc1)c1nc2sc(C)c(C)c2c(=O)[nH]1	-1.7	32*	3	-14
SMILES	sdo1 growth	Yeast life ext	RAM network inh	BB579 growth dn
CSc1ccc(C(=O)C2CCCN(S(=O)(=O)N(C)C)C2)cc1 (stereo not drawn)	/	/	10*	/
Cc1cc(S(=O)(=O)N2CCN(Cc3ccccc3)CC2)c(C)s1	0.44	-14	2	-63
Cc1ccc(C(=O)OCC(=O)c2c[nH]c3ccccc23)cc1	1.3	0	7	-23
CN(C)c1ccc(N=Nc2ccccc2C(=O)OCC(=O)N(C)c2ccccc2)cc1	-0.65	-5	10*	-12
CCOC(=O)CSc1ccc(S(=O)(=O)N2CCCCC2)cc1[N+](=O)[O-]	0.11	8	8.7*	-51
Cc1ccc(N2C(=O)CC(Cc3cc(C)cc(C)c3)C2=O)cc1 (stereo not drawn)	/	/	1	/
Cc1ccccc1OCCNc1cc(N2CCNCC2)ccc1[N+](=O)[O-]	/	/	1	/
CCCCNC(=O)/C(C#N)=C/c1cccnc1	-0.64	46*	4	-2
